The source of these data is ChEMBL document CHEMBL1136742, “New isomeric azine-bridged dinuclear platinum(II) complexes circumvent cross-resistance to cisplatin” (J Med Chem, 2003).

Holding throughout (type): functional, cell-based
One assay has as its system NCI-H226. Nature of the assay: In vitro cytotoxicity against human tumor H226 cell line (nonsmall cell lung cancer). The procedure, abridged:
(§1)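 Cells kept in log-phase culture in RPMI 1640 with Hepes and phenol red, 10% FCS, penicillin 100 IU/mL and streptomycin 100 µg/mL. Complexes dissolved in water and diluted in full medium, then added after 48 h preincubation in 96-well plates. Incubation 120 h at 37 °C, 8.5% CO2. IC50 read by sulforhodamine-B microculture test.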

In a further assay the test system is EVSA-T. Nature of the assay: In vitro cytotoxicity against human tumor EVSA-T cell line (breast cancer). A digest of the protocol: as §1
The next assay relates to MCF7. Nature of the assay: In vitro cytotoxicity against human tumor MCF-7 cell line (breast cancer). The procedure, abridged: as §1
Another assay concerns WiDr. Nature of the assay: In vitro cytotoxicity against human tumor WIDR cell line (colon cancer). The procedure, abridged: as §1
A further assay relates to IGROV-1. Nature of the assay: In vitro cytotoxicity against human tumor IGROV cell line (ovarian cancer). A digest of the protocol: as §1
A further assay concerns M19-MEL. Nature of the assay: In vitro cytotoxicity against human tumor M19 cell line (melanoma cancer). A digest of the protocol:
as §1

Assay [1] has as its system L1210. Nature of the assay: In vitro cytotoxicity against mouse tumor L1210 cell line (sensitive to Cisplatin). A digest of the protocol:
(§2)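 Suspension culture in RPMI 1640 with 10% heat-inactivated fetal calf serum, no antibiotics, 37 °C, 5% CO2. Cells seeded at 10^5 cells/mL in 96-well plates and exposed 48 h to a range of platinum complex concentrations. MTT added, 4 h at 37 °C, then wash with PBS. Dye taken up in 2-propanol, absorbance read at 570 nm. IC50 taken as 50% absorbance drop versus drug-free control.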

A further assay concerns A498. Nature of the assay: In vitro cytotoxicity against human tumor A498 cell line (renal cancer). A digest of the protocol:
as §1

The test system of assay [2] is L1210. Nature of the assay: Ratio of in vitro cytotoxicity against mouse tumor L1210 cell line (resistant to Cisplatin) to that of sensitive L1210 cell line. A digest of the protocol: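 Resistant and sensitive L1210 cells in suspension culture, RPMI 1640 with 10% heat-inactivated FCS, no antibiotics, 37 °C, 5% CO2. Cells seeded at 10^5 cells/mL and exposed 48 h to platinum complexes. MTT read at 570 nm after solubilizing in 2-propanol. IC50 is 50% absorbance drop versus control; ratio is resistant IC50 over sensitive IC50.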

Assay [3] relates to L1210. Nature of the assay: In vitro cytotoxicity against mouse tumor L1210 cell line (resistant to Cisplatin). A digest of the protocol: as §2

For CISPLATIN [listing 1 of 2 here], the IC50 amounted to 10.9 µM in the assay on NCI-H226; 1.4 µM in the assay on EVSA-T; 2.3 µM in the assay on MCF7; 3.2 µM in the assay with WiDr; 0.6 µM in the assay with IGROV-1; 1.9 µM with M19-MEL. For the same substance, the IC50 in the assay with L1210 [1] came to 2.2 µM; with A498 it was 7.5 µM.

Regarding CISPLATIN [listing 2 of 2 here], the Ratio in the assay on L1210 [2] turned out to be 6.6.

Turning to “[{cis-Pt(NH3)2Cl}2(-pdn)](NO3)2 [listing 1 of 2 here]”, the IC50 with NCI-H226 was over 85.2 µM; in the assay with EVSA-T it was over 85.2 µM; with MCF7, 23 µM; in the assay with L1210 [3], 21.3 µM; with WiDr, 13.3 µM; with IGROV-1 it was 0.2 µM. Also, the IC50 turned out to be 7.2 µM in the assay on M19-MEL, 5.7 µM in the assay with L1210 [1] and 53 µM in the assay with A498.

For “[{cis-Pt(NH3)2Cl}2(-pdn)](NO3)2 [listing 2 of 2 here]”, the Ratio in the assay on L1210 [2] came out at 3.7.

As for “[{cis-Pt(NH3)2Cl}2(-pzn)](NO3)2 [listing 1 of 2 here]”, the IC50 is over 85.2 µM in the assay with NCI-H226; 47 µM in the assay on EVSA-T; 17 µM in the assay on MCF7; 3.5 µM in the assay with L1210 [3]; 2.4 µM in the assay on WiDr; 1 µM in the assay with IGROV-1. Besides, the half-maximal inhibitory concentration (IC50) in the assay with M19-MEL turned out to be 20.9 µM; in the assay with L1210 [1], 1 µM; in the assay with A498, 63.5 µM.

As to “[{cis-Pt(NH3)2Cl}2(-pzn)](NO3)2 [listing 2 of 2 here]”, the Ratio in the assay with L1210 [2] is 3.5.

For “[{cis-Pt(NH3)2Cl}2(-pzn)]Cl2 [listing 1 of 2 here]”, the IC50 was over 91.9 µM in the assay on NCI-H226; 42.5 µM with EVSA-T; 15.5 µM in the assay on MCF7; 2.5 µM in the assay with L1210 [3]; 2 µM in the assay with WiDr; 0.8 µM in the assay on IGROV-1. In addition, the IC50 in the assay on M19-MEL worked out at 21.4 µM; with L1210 [1], 1.2 µM; in the assay with A498, 54.1 µM.

In the case of “[{cis-Pt(NH3)2Cl}2(-pzn)]Cl2 [listing 2 of 2 here]”, in the assay with L1210 [2], the Ratio was 2.1.
